Active and inactive are the calls of the source. The rule behind the calls is not given here.
What was measured:
[1] = tested on: Vero; assay: In vitro inhibitory activity against HSV-1 in vero cells of african green monkey at concentration 100 uM; Inactive; format: functional, cell-based; details: Chlorocebus sabaeus
[2] = tested on: Vero; assay: In vitro inhibitory activity against HSV-2 in vero cells of african green monkey at concentration 100 uM; Inactive; format: functional, cell-based; details: Chlorocebus sabaeus
[3] = Toxicity in Vero (African green monkey) cells at concentration 100 uM; compound found nontoxic; details: chlorocebus aethiops, in vitro
[4] = organism: Homo sapiens; assay: In vitro inhibitory activity against HIV-1 in human peripheral blood mononuclear cells at concentration 100 uM; Inactive; format: functional
In short: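 Mitogen-stimulated PBM cells, three days old (10⁶ cells/mL), came from hepatitis- and HIV-1-seronegative donors. They were infected with HIV-1 strain LAV at about 100 TCID₅₀/mL. Compounds were added about 45 min post-infection and tested up to 100 μM. On day 5 the supernatant was clarified, virus pelleted, and reverse transcriptase activity measured. Cells came from three donors.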

[5] = tested on: Vero; assay: In vitro inhibitory activity against HSV-1 in vero cells in african green monkey at concentration 100 uM; Inactive; format: functional, cell-based; details: Chlorocebus sabaeus
[6] = tested on: Vero; assay: In vitro inhibitory activity against HSV-2 in vero cells in african green monkey at concentration 100 uM; Inactive; format: functional, cell-based; details: Chlorocebus sabaeus
[7] = Toxicity in Vero (African green monkey) cells at concentration 100 uM; compound found nontoxic; details: chlorocebus aethiops, in vitro; remark: listed apart in the source
[8] = tested on: Vero; assay: In vitro inhibitory activity against HSV-1 in Vero (African green monkey) cells at concentration 100 uM; Inactive; details: Chlorocebus sabaeus
[9] = tested on: Vero; assay: In vitro inhibitory activity against HSV-2 in Vero (African green monkey) cells at concentration 100 uM; Inactive; details: Chlorocebus sabaeus
[10] = tested on: Vero; assay: In vitro inhibitory activity against HSV-1 in vero cells in african green monkey at concentration 100 uM; IA is inactive.; format: functional, cell-based; details: Chlorocebus sabaeus
[11] = tested on: Vero; assay: In vitro inhibitory activity against HSV-2 in vero cells of african green monkey at concentration 100 uM; IA is inactive.; format: functional, cell-based; details: Chlorocebus sabaeus
[12] = Toxicity in Vero (African green monkey) cells at concentration 100 uM; compound was found nontoxic; details: chlorocebus aethiops, in vitro

**Q.** Which Activity [1] does the source give for `COC(=O)CC(SCCO)n1cc(C)c(=O)[nH]c1=O` (stereo not drawn) here?
**A.** inactive

**Q.** And the Activity [2]?
**A.** inactive

**Q.** And the Toxicity [3]?
**A.** Non-toxic

**Q.** For `Cc1cn(C(CCO)OCCO)c(=O)[nH]c1=O` (stereo not drawn), which Activity [4] is on record?
**A.** inactive

**Q.** What about the Activity [5] of the same compound?
**A.** inactive

**Q.** What about the Activity [6] of the same compound?
**A.** inactive

**Q.** What about the Toxicity [7] of the same compound?
**A.** Non-toxic

**Q.** And the Activity [8]?
**A.** inactive

**Q.** And the Activity [9]?
**A.** inactive

**Q.** Which Activity [4] does the source give for `COC(=O)COC(CC(=O)OC)n1cc(C)c(=O)[nH]c1=O` (stereo not drawn) here?
**A.** inactive

**Q.** What about the Activity [5] of the same compound?
**A.** inactive

**Q.** And the Activity [6]?
**A.** inactive

**Q.** And the Toxicity [7]?
**A.** Non-toxic

**Q.** What about the Activity [8] of the same compound?
**A.** inactive

**Q.** And the Activity [9]?
**A.** inactive

**Q.** Which Activity [4] does the source give for `Cc1cn(C(CCN=[N+]=[N-])OCCO)c(=O)[nH]c1=O` (stereo not drawn) here?
**A.** inactive

**Q.** And the Activity [5]?
**A.** inactive

**Q.** And the Activity [6]?
**A.** inactive

**Q.** And the Toxicity [7]?
**A.** Non-toxic

**Q.** And the Activity [8]?
**A.** inactive

**Q.** And the Activity [9]?
**A.** inactive

**Q.** With `COC(=O)/C=C/n1cc(C)c(=O)[nH]c1=O` as the compound, how does the Activity [1] read?
**A.** inactive

**Q.** What about the Activity [2] of the same compound?
**A.** inactive

**Q.** What about the Toxicity [3] of the same compound?
**A.** Non-toxic

**Q.** Which Activity [4] does the source give for `Cc1cn(C(CCO)SCCO)c(=O)[nH]c1=O` (stereo not drawn) here?
**A.** inactive

**Q.** What about the Activity [10] of the same compound?
**A.** No activity

**Q.** What about the Activity [11] of the same compound?
**A.** No activity

**Q.** What about the Toxicity [12] of the same compound?
**A.** Non-toxic

From ChEMBL document CHEMBL1124340, “Acyclic analogues of 3'-azido-3'-deoxythymidine as potential antiviral agents. Nucleoside synthesis by Michael addition” (J Med Chem, 1989)
